From ChEMBL document CHEMBL3763087, “Picrajavanicins A-G, Quassinoids from Picrasma javanica Collected in Myanmar” (J Nat Prod, 2015)

Experiments:
Format in all cases: functional, cell-based
A549 = assay: Antiproliferative activity against human A549 cells after 72 hrs by WST-8 assay; conditions: A549, 72 h
How it was run: (§1)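 The procedure follows an earlier report. Human A549 lung adenocarcinoma and HeLa cervix adenocarcinoma lines came from RCB; PANC-1 pancreatic epithelioid carcinoma, PSN-1 pancreatic adenocarcinoma and MDA-MB-231 breast adenocarcinoma came from ATCC. All were maintained in-house and grown in 96-well plates. Cell absorbance was read on a microplate reader and IC50 derived. 5-Fluorouracil served as positive control.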

HeLa = assay: Antiproliferative activity against human HeLa cells after 72 hrs by WST-8 assay; how it was run: as §1
[1] = Antiproliferative activity against human PANC1 cells after 72 hrs by WST-8 assay; conditions: PANC-1, 72 h; how it was run: as §1
PSN1 = assay: Antiproliferative activity against human PSN1 cells after 72 hrs by WST-8 assay; conditions: PSN1, 72 h; how it was run: as §1
MDA-MB-231 = assay: Antiproliferative activity against human MDA-MB-231 cells after 72 hrs by WST-8 assay; conditions: MDA-MB-231, 72 h; how it was run: as §1

Row | SMILES | IC50 (A549) | IC50 (HeLa) | IC50 [1] | IC50 (PSN1) | IC50 (MDA-MB-231)
1 | COC1=C(C)[C@]2(O)CC(=O)O[C@@H]3C[C@H]4CC[C@H](O)C(=O)[C@]4(C)[C@@H](C1=O)[C@@]32C | > 10 µM | > 10 µM | > 10 µM | > 10 µM | > 10 µM
2 | COC1=CC[C@@H]2C[C@H]3OC(=O)C[C@H]4C(C=O)=C(OC)C(=O)[C@H]([C@@]2(C)C1=O)[C@@]34C | > 10 µM | > 10 µM | > 10 µM | > 10 µM | > 10 µM
3 | COC1=CC[C@@H]2C[C@H]3OC(=O)C=C4C(C)=C(OC)C(=O)[C@H]([C@@]2(C)C1=O)[C@]43C | > 10 µM | > 10 µM | > 10 µM | > 10 µM | > 10 µM
4 | COC1=C(C)[C@@H]2CC(=O)O[C@@H]3C[C@H]4CC[C@H](O)C(=O)[C@]4(C)[C@@H](C1=O)[C@@]32C | > 10 µM | > 10 µM | > 10 µM | > 10 µM | > 10 µM
5 | COC1=CC[C@@H]2C[C@H]3OC(O)C[C@H]4C(C)=C(OC)C(=O)[C@H]([C@@]2(C)C1=O)[C@@]34C (stereo not given in full) | > 10 µM | > 10 µM | > 10 µM | > 10 µM | > 10 µM
6 | COC1=CC[C@@H]2C[C@H]3OC(=O)C=C4C(CO)=C(OC)C(=O)[C@H]([C@@]2(C)C1=O)[C@]43C | > 10 µM | > 10 µM | > 10 µM | > 10 µM | > 10 µM
7 | COC1=C(OC)C(=O)[C@@]2(C)[C@H](C1)C[C@H]1OC(=O)C[C@@]3(O)C(C)=C(OC)C(=O)[C@H]2[C@@]13C | > 10 µM | > 10 µM | > 10 µM | > 10 µM | > 10 µM
8 | COC1=CC[C@@H]2C[C@H]3OC(=O)C[C@H]4C(C)=C(OC)C(=O)[C@H]([C@@]2(C)C1=O)[C@@]34C | > 10 µM | > 10 µM | > 10 µM | > 10 µM | > 10 µM
9 | COC1=C(OC)C(=O)[C@@]2(C)[C@H](C1)C[C@H]1OC(=O)C[C@H]3C(C)=C(OC)C(=O)[C@H]2[C@@]13C | > 10 µM | > 10 µM | > 10 µM | > 10 µM | > 10 µM
10 | COC1=C(C)[C@@H]2CC(=O)O[C@@H]3C[C@H]4CC[C@H](OC)C(=O)[C@]4(C)[C@@H](C1=O)[C@@]32C | > 10 µM | > 10 µM | > 10 µM | > 10 µM | > 10 µM
11 | O=c1[nH]cc(F)c(=O)[nH]1 [FLUOROURACIL] | 9 µM | 6.4 µM | 0.4 µM | 8.7 µM | 1.1 µM
